Assay results from article PMC4191608 (ACS Medicinal Chemistry Letters, 2014).

Assays:
[1] = tested on: pooled human liver microsomes; assay: EFV analogue metabolism by pooled human liver microsomes; format: in vitro ADME; settings: 2 mg/mL HLM, 10 μM analogue, NADPH regenerating system, 60 min, uHPLC-MS/MS
Procedure, shortened: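 Pooled human liver microsomes were incubated with test compound and an NADPH regenerating system. Oxidative products (monooxygenated or N-dealkylated) were profiled by uHPLC–MS/MS and assigned by m/z, retention time and fragment ions.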

[2] = target: T1, CYP2B6 (Homo sapiens, UniProt P20813); assay: Substrate depletion kinetics with CYP2B6; format: in vitro ADME
T1 sequence (P20813 1-491): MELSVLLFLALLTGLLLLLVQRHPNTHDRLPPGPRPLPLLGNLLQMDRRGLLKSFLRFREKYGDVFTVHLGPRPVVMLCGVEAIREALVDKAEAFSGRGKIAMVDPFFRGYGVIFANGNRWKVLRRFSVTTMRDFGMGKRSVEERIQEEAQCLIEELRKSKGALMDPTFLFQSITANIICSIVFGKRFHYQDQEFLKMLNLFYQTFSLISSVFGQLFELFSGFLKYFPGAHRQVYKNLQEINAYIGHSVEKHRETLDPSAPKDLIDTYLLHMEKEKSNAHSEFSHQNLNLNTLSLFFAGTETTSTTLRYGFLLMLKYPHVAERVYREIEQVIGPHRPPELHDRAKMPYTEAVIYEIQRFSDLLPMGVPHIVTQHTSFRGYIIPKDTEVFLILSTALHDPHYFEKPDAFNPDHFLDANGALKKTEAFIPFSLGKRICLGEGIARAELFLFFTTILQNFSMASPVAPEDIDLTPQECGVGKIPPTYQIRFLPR
Procedure, shortened: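 cDNA-expressed CYP2B6 (insect microsomes, 10 nM) was incubated with substrate at 37 °C in 100 mM potassium phosphate. After NADPH regenerating system was added, aliquots at 0, 2, 5, 10, 20 and 30 min were quenched in equal-volume acetonitrile with fluorinated internal standard. Depletion was measured by uHPLC–MS/MS, giving Km, kdep max and Vmax. Mean ± SD, three replicate experiments in duplicate.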

[3] = target: T1, CYP2B6; assay: Inhibition of CYP2B6 bupropion hydroxylase activity; format: biochemical; settings: 10 μM compound, 40 μM bupropion, CYP2B6 50 nM, 10 min, 37 °C
Procedure, shortened: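 Enzyme was cDNA-expressed CYP2B6 in insect microsomes, incubated with bupropion and test compound in 100 mM potassium phosphate buffer. Hydroxybupropion was quantified by uHPLC–MS/MS and expressed as a percentage of a vehicle control (no test compound). Mean ± SD of three replicate experiments run in duplicate; significance was tested against vehicle.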

| Compound | Metabolites detected from incubation with human liver microsomes [1] | also measured |
| --- | --- | --- |
| CCCC#CC1(C(F)(F)F)OC(=O)Nc2ccc(Cl)cc21 (racemic) [analogue 4, rac 6-Chloro-1,4-dihydro-4-(1-pentynyl)-4-(trifluoromethyl)-2H-3,1-benzoxazin-2-one] | Monooxygenated metabolites | fold increase in Km relative to EFV [2]: 2 fold |
| COc1ccc(C(=O)Nc2ccc(Cl)cc2C(O)(C#CC2CC2)C(F)(F)F)cc1 (racemic) [analogue 7, rac N-[4-Chloro-2-[3-cyclopropyl-1-hydroxy-1-(trifluoromethyl)-2-propynyl]phenyl]-4-methoxybenzamide] | No metabolites | inhibition of CYP2B6 hydroxybupropion formation (in words) [3]: unable to inhibit hydroxybupropion formation |
| O=C1Nc2ccc(Cl)cc2[C@@](C#CC2CC2)(C(F)(F)F)O1 [EFV, efavirenz, reference compound] |  | decrease in hydroxybupropion formation compared to vehicle control [3]: 93% |
| O=C1Nc2ccc(Cl)cc2[C@@](/C=C/C2CC2)(C(F)(F)F)O1 [analogue 3, (E)-Dihydroefavirenz] | Monooxygenated metabolites | fold decrease in Km between EFV and analogue ([2]; relative to EFV): 2 fold |
| FC(F)(F)[C@@]1(C#CC2CC2)OCNc2ccc(Cl)cc21 [analogue 8, (4S)-6-Chloro-4-(2-cyclopropylethynyl)-1,4-dihydro-4-(trifluoromethyl)-2H-3,1-benzoxazine] | Monooxygenated metabolites |  |
